Results on 37 sequences are retold here after the array DNA melting data of Ke et al. (doi:10.1101/2024.01.08.574731).

The nature of data set [1]: folding enthalpy; higher = less favourable; fluorescence melt of hairpins on a sequencing array, two-state fit. Conditions: sodium 0.088 M. An outline of the steps:
(§1)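 Two-state fits, bootstrapped, provided melting temperature and folding enthalpy from Cy3 fluorescence normalised to pre-quench Cy3 and to control constructs. Library hairpins with annealed Cy3 and quencher oligos were imaged on a sequenced MiSeq flow cell in 50 mM Na-HEPES pH 8.0, 25 mM NaCl, at 2.5 °C intervals up to 60 °C. Four replicates were combined with inverse-variance weighting. A 9.35 °C upward shift was applied to fitted temperatures to match UV melts.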

Data set [2] can be described thus: melting temperature; fluorescence melt of hairpins on a sequencing array, two-state fit, raised by 9.35 °C to match UV melts. Conditions: sodium 0.088 M. An outline of the steps: as §1

Regarding GATCTGACTCCAGATC ((((((....)))))), the folding enthalpy in data set [1] is -33.9 kcal/mol. Besides, the Tm in data set [2] came to 46.6 °C.
For GTGGCCGAAAGGCATCAC ((((((....)))..))), the folding enthalpy in data set [1] is -11.8 kcal/mol. For the same sequence, the Tm in data set [2] worked out at 39.5 °C.
The like results for GCGAACATTCGC ((((....)))) were, in that order, -21.4 kcal/mol and 48.2 °C.
On to GGAAATCCGAAAGGATCC (((..(((....)))))), for which, in data set [1], the folding enthalpy is -13.1 kcal/mol. The Tm in data set [2] was 35.4 °C.
On to GGGATACGAAAGTAGCCC (((.(((....))).))), for which the folding enthalpy in data set [1] is -43.9 kcal/mol. Also, the Tm in data set [2] was found to be 63.1 °C.
Take GATCCGCTACGGATC ((((((...)))))): in data set [1], the folding enthalpy is -31.7 kcal/mol. In addition, the Tm in data set [2] worked out at 57.2 °C.
The like results for GAAAGGGCGAAAGCCTTC (((..(((....)))))) were, in that order, -9.82 kcal/mol and 24.8 °C.
The like results for GCATTGCGAAAGCAGTGC (((.(((....))).))) were, in that order, -48.9 kcal/mol and 59.8 °C.
The matching figures for GATCCCTCGTGGGATC ((((((....)))))): -40.2 kcal/mol and 62.2 °C.
Turning to CGCCCGGAAACGGGAGCG ((((((....)))..))), the folding enthalpy in data set [1] is -15.3 kcal/mol. In addition, the Tm in data set [2] was determined as 55.3 °C.
The like results for GTAGACGAAAGTCTAC ((((((....)))))) were, in that order, -35.9 kcal/mol and 62 °C.
The like results for GATCTTGATCAAGATC ((((((....)))))) were, in that order, -40.9 kcal/mol and 49.7 °C.
As to GAGCATGGAAACACGCTC ((((.((....)).)))), the folding enthalpy in data set [1] is -35.6 kcal/mol. Also, the Tm in data set [2] was 44 °C.
Turning to GATTAGCGAAAGCTTATC (((.(((....))).))), the folding enthalpy in data set [1] was -20.5 kcal/mol. Further, in data set [2], the Tm was found to be 39.1 °C.
The matching figures for GTTACGGGAAACCATAAC ((((.((....)).)))): -15.6 kcal/mol and 30 °C.
The like results for GCACTGCGAAAGCACCGC ((..(((....)))..)) were, in that order, -9.03 kcal/mol and 29.5 °C.
The like results for GCCGTAGGAAACTACGAC (.(((((....))))).) were, in that order, -18.5 kcal/mol and 40.8 °C.
As to GCTGAGGGAAACCCCAGC ((((.((....)).)))), in data set [1], the folding enthalpy was -33.3 kcal/mol. The Tm in data set [2] was found to be 51.4 °C.
The like results for GATCCAGGAAACTGGATC (((((((....))))))) were, in that order, -38.1 kcal/mol and 60.9 °C.
On to GAGGTGAAAACCTC (((((....))))), for which the folding enthalpy in data set [1] was -22.7 kcal/mol. Further, the Tm in data set [2] turned out to be 53.3 °C.
The like results for GTTCGCGGAAACGTGAAC ((((.((....)).)))) were, in that order, -37.7 kcal/mol and 56.8 °C.
The matching figures for GTTGGAGGAAACTCTAAC (((.(((....))).))): -27.1 kcal/mol and 39.9 °C.
The like results for GGAGTGACGAAAGTCTCC (((..(((....)))))) were, in that order, -18 kcal/mol and 38.8 °C.
GAGGGTGGAAACACCCTC (((((((....))))))): in data set [1], the folding enthalpy was -35 kcal/mol. In addition, the Tm in data set [2] came to 68.7 °C.
The matching figures for GTTTTTCGAAAGAATAAC (((.(((....))).))): -28.1 kcal/mol and 34.7 °C.
The matching figures for GATCGTATGGACGATC ((((((....)))))): -27 kcal/mol and 56.5 °C.
The like results for GCGTGCGAAAGCACCCGC ((((((....)))..))) were, in that order, -10.1 kcal/mol and 43.7 °C.
GATCCAGACTTGGATC ((((((....)))))): in data set [1], the folding enthalpy is -35 kcal/mol. In addition, in data set [2], the Tm is 56.1 °C.
The matching figures for GCGAAGCGAAAGCTTAGC ((.((((....)))).)): -16.1 kcal/mol and 56 °C.
The matching figures for GATCATATTATGATC ((((((...)))))): -35.9 kcal/mol and 48.6 °C.
The matching figures for GTGTAAGGAAACTTACAC (((((((....))))))): -42.2 kcal/mol and 54.2 °C.
Regarding GCAATCCGAAAGGAGTGC (((.(((....))).))), the folding enthalpy in data set [1] was -48 kcal/mol. For the same sequence, the Tm in data set [2] was 61.1 °C.
The matching figures for TCAAGGAAACTTGA (((((....))))): -8.95 kcal/mol and 32 °C.
With GGGCATACGAAAGTACCC (((..(((....)))))), the folding enthalpy in data set [1] was -19.6 kcal/mol. Further, the Tm in data set [2] came out at 34.7 °C.
The matching figures for GATCCCGCCTGGGATC ((((((....)))))): -39.1 kcal/mol and 64.9 °C.
The matching figures for GCGCAAGGAAACTCACGC (((..((....))..))): -15 kcal/mol and 28.4 °C.
For GTCATAGGAAACTGTGAC ((((.((....)).)))), the folding enthalpy in data set [1] is -32.1 kcal/mol. The Tm in data set [2] is 46.4 °C.
